KCNQ1 act: potentiators or activators of human KCNQ1 potassium channel. P51787. CHO-K1 KCNQ1, thallium flux FluxOR fluorescence; stronger effect = higher value. B-score at 10 µM. hit rate 0.35% among 310,000;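 active = fluorescence ratio B-score, a plate-corrected score, at least three library SD, with initial intensity B-score within 5 SD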
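Assay system: stable KCNQ1 CHO-K1 line; medium: assay buffer, equal DMSO in all wells; timing: 90 min dye loading and 20 min compound exposure, both at room temperature; technique: kinetic FluxOR thallium fluorescence, 10-s 1-Hz baseline, 110-s post-stimulus read; read-out basis: B score of baseline-normalized fluorescence ratio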
Kir21 block: blocks the mouse Kir2.1 inward-rectifier potassium channel. HEK293-Kir2.1, FluxOR thallium flux fluorescence; stronger effect = lower value. P35561. B-score at 10 µM. hit rate 0.85% among 310,000;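 active = fluorescence ratio B-score at or below minus 3 SD of library scores, with starting-brightness B-score within 2 SD, cut at about -4.2 in these data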;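 note: channel flux triggered by added potassium and thallium sulfate stimulus; B-score of peak minus minimum fluorescence over baseline after thallium stimulus; more negative B-score means stronger Kir2.1 block with less thallium influx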
Target sequence (P35561 whole entry, looked up): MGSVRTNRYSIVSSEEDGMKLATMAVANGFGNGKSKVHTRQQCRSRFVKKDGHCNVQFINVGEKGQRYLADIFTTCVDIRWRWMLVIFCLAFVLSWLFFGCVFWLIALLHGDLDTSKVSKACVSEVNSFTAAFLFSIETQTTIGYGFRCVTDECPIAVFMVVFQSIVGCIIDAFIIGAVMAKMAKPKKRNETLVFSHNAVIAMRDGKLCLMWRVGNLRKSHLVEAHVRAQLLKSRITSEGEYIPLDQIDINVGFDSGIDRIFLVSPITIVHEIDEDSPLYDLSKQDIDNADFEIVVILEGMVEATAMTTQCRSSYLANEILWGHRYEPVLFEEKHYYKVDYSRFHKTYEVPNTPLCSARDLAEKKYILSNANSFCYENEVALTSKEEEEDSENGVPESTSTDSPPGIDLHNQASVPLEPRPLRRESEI
KCNQ1 inh: inhibitors of human KCNQ1 potassium channel. CHO-K1 KCNQ1, FluxOR thallium flux fluorescence; stronger effect = higher value. B-score at 10 µM. hit rate 1.3% among 310,000. P51787;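 active = compounds whose thallium flux B-score, printed positive for inhibition, exceeds three library SD while starting fluorescence stays within three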;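 note: channel opened by potassium depolarization with thallium stimulus after 20 min compound exposure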
hERG protect: shields human hERG channel from block by proarrhythmic agents; CHO-hERG, FluxOR thallium flux, dofetilide IC70 present; AID 1511; activation (rescue from dofetilide block), less the hit threshold, % at 10 µM; Q12809; hit rate 0.51% among 310,000;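 active = activation above the mean of controls blocked by dofetilide plus 5 SD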;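 note: thallium influx through hERG after potassium depolarization seen as dye fluorescence rise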
KCNK9 block: human KCNK9 channel inhibition. B-score at 10 µM. Q9NPC2. hit rate 1.2% among 310,000. HEK293 KCNK9, FluxOR thallium flux fluorescence; stronger effect = lower value;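 active = ratio B-score over 3 SD below the library mean, with starting fluorescence within 5 SD of its mean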;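 note: negative B-score means less thallium flux so channel inhibition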
KCNK3 inh: human KCNK3 channel inhibition, primary screen. CHO-KCNK3 thallium flux, FluxOR fluorescence; stronger effect = lower value. B-score at 10 µM. hit rate 0.84% among 340,000;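 active = B-score under library mean minus 4 SD, starting fluorescence ratio at most library mean plus 5 SD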;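 note: more negative B-score means stronger inhibition of thallium flux through KCNK3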
Numbers without * were called inactive; i = inactive; . = not tested or not shown. A selection: hits, their analogues and other compounds. The true share with any hit is near 3.7%.

SMILES | KCNQ1 act | Kir21 block | KCNQ1 inh | hERG protect | KCNK9 block | KCNK3 inh
O=C(NC(=S)N1CCN(C/C=C/c2ccccc2)CC1)c1ccc(F)cc1 | 8* | -0.27 | i | 0.6 | i | i
CCC1CCCCN1C(=O)CCCOc1ccccc1 (stereo unspecified) | i | -2.01 | i | -10.3 | i | i
COCCn1cnnc1SCC(=O)Nc1cccc(S(=O)(=O)N(C)c2ccccc2)c1 | i | -0.45 | i | -7.9 | i | i
c1ccc(Oc2ccccn2)cc1 | . | . | . | . | . | i
N#C/C(=C\c1ccccc1)C(=O)N1CCN(c2ccccc2F)CC1 | i | -5.14* | i | -7.3 | i | i
COc1ccc(S(=O)(=O)N(CC(=O)NN=C2CCN(C)CC2)c2cc(Cl)ccc2OC)cc1OC | i | -1.52 | i | -6.0 | i | i
FC(F)(F)c1cccc(CN2CCC(c3cc(-c4cccs4)n[nH]3)CC2)c1 | i | -0.57 | i | -17.7 | i | i
O=C(N/N=C/c1sc(N2CCOCC2)nc1-c1ccccc1)c1ccc(O)cc1 | i | 0.27 | 7* | -12.2 | i | i
N=c1c2c(-c3ccccc3)c(-c3ccccc3)n(Cc3ccco3)c2ncn1CCCN1CCOCC1 | i | -7.1* | i | -5.1 | i | i
Oc1ccc(C=NN=Cc2ccco2)c(O)c1 | . | . | . | . | . | i
Cc1ccc(S(=O)(=O)N(CC(=O)N/N=C/c2ccco2)Cc2ccccc2)cc1 | i | 1.27 | i | -13.3 | i | i
CC(=O)c1ccc(N2CCN(CC(=O)NC(=O)NCc3ccccc3)CC2)cc1 | . | . | . | . | . | i
CC(C)C(=O)Nc1ccc(S(=O)(=O)N2CCC(c3nc4ccccc4[nH]3)CC2)cc1 | i | -0.09 | i | -15.1 | i | i
COC(=O)c1ccc(C2C(C#N)=C(N)Oc3cc(O)ccc32)cc1 (stereo unspecified) | i | 1.18 | i | 61.5* | i | i
CC(C)(C)c1ccc(C(=O)NC(=S)NNC(=O)COc2ccccc2)cc1 | 30* | 0.96 | i | -4.8 | i | i
CCN(Cc1ccncc1)C(=O)C1CCC(=O)N(Cc2ccc(Cl)cc2)C1 (stereo unspecified) | i | -0.08 | i | -8.3 | i | i
CCN(CC)CCn1c(N)cc(=O)[nH]c1=O | i | -0.05 | i | -7.0 | i | i
COc1ccccc1CNCc1cccc(Oc2ccccc2)c1 | 8* | -8.78* | i | -15.5 | i | i
COC(=O)c1cc(Br)ccc1NC(=O)CCNC(=O)c1ccco1 | i | -0.36 | i | -4.3 | i | i
S=c1nc(C2CCCCC2)n(-c2ccccc2)[nH]1 | 40* | -0.41 | i | 11.4* | i | i
C=CC[n+]1c(/C=C/c2ccc(OC(C)=O)c(OC)c2)ccc2ccccc21 | 12* | -0.06 | i | -6.8 | i | i
COCCCNC(=O)/C=C1\Sc2ccccc2N(Cc2ccccc2F)C1=O | i | 0.12 | i | -13.6 | i | i
CC(=O)Nc1ccc(-c2sc(Nc3cccc4ccccc34)n[n+]2-c2ccccc2)cc1 | i | -0.14 | i | -35.3 | i | i
Clc1ccc2c(c1)C(C1=NCCN1)c1ccccc1CS2 (stereo unspecified) | i | 2.26 | i | -4.5 | i | i
Cc1ccc(Cl)cc1NC(=O)N[C@@H](CC(C)C)C(=O)O | i | -0.36 | i | -10.1 | i | i
SMILES | KCNQ1 act | Kir21 block | KCNQ1 inh | hERG protect | KCNK9 block | KCNK3 inh
COc1cccc(-c2cc(C(F)(F)F)nc(N3CCC(C)CC3)n2)c1 | i | 0.77 | i | 5.1* | i | i
CC1(NC(=O)Nc2cccc(Br)c2)CCS(=O)(=O)C1 (stereo unspecified) | . | . | . | . | . | i
N#Cc1ccc(CN2C=NS(=O)(=O)c3ccccc32)cc1 | i | 2.59 | i | -1.9 | i | i
CC1CCN(S(=O)(=O)c2cccc(C(=O)Nc3nncs3)c2)CC1 | i | -0.99 | i | -3.2 | i | i
CCOc1ccccc1NC(=O)c1cccc(S(=O)(=O)N(Cc2ccccc2)c2ccccc2OC)c1 | i | 0.85 | i | -8.1 | -6.86* | i
COc1ccc(NC(=O)CSc2nc3ccccc3c(=O)n2CCCN2CCCCC2)c(OC)c1 | i | -6.13* | i | -5.5 | i | i
Nc1ccc(-c2nnnn2-c2ccc(N)cc2)cc1 | i | 1.31 | i | -8.1 | i | i
CCCCC(=O)Nc1ccc(NC(=S)NC(=O)c2ccco2)cc1OC | i | 0.72 | i | -4.3 | i | i
CCCCn1c(NCc2ccccc2NS(=O)(=O)c2ccc(C)cc2)nc2ccccc21 | i | -3.14 | 7* | -2.2 | -7.1* | i
CCC(=O)c1cn(CC(=O)Nc2ccc(C)cc2)c2ccccc12 | i | 2.19 | i | 0.2 | i | i
COc1cccc(NC(=O)c2cccs2)c1 | i | -0.16 | i | -9.2 | i | i
CCOC(=O)C1=C(CSc2nc3c(cc2C#N)CCC3)OC(N)=C(C#N)C1c1ccccc1 (stereo unspecified) | i | 0.12 | i | -9.1 | -6.73* | i
CCn1nc(C(=O)Nc2ccccc2C)c(Cl)c1Cl | i | 0.53 | i | -6.6 | i | i
Cc1ccc(-c2csc(NC(=S)NC(=O)c3cccs3)n2)cc1 | i | 1.84 | i | -3.3 | i | i
Cc1cc(O)c(C(C)C)cc1NS(=O)(=O)c1ccccc1 | i | -6.77* | i | -13.1 | i | i
O=C(Nc1cc([N+](=O)[O-])ccc1N1CCOCC1)c1ccco1 | i | -1.64 | i | 13.5* | i | i
CC(=O)N(C1=C(N)C(=O)c2ccccc2C1=O)C(C)C | i | -0.45 | i | 6.3* | i | i
COc1ccc(-c2noc(CCCC(=O)N3CCN(c4cc(C)ccc4C)CC3)n2)cc1 | . | . | . | . | . | -8.85*
CC(=O)NC(=S)Nc1ccc2oc(=O)ccc2c1 | i | -0.03 | i | -6.0 | i | i
COc1cc(C)ccc1OCCCOc1ccccc1Br | i | -1.96 | i | -4.0 | i | i
Cc1cc(C)cc(NS(=O)(=O)c2ccc(-c3cnc(C4CC4)o3)cc2)c1 | 7* | 3.14 | i | -13.5 | i | i
O=C(O)c1cc([N+](=O)[O-])ccc1C(=O)Nc1ccccc1 | i | -0.56 | i | -7.4 | i | i
O=C1CC(c2ccccc2)(c2ccccc2)c2ccccc21 | . | . | . | . | . | i
CC(=O)NC12CC3CC(C1)CC(C(=O)Oc1ccc(N(C)S(=O)(=O)c4cc(C)ccc4C)cc1)(C3)C2 | i | 1.09 | 6* | -7.9 | i | i
COc1ccc(-c2nc(-c3cccs3)c(-c3cccs3)[nH]2)cc1O | i | -5.58* | i | -26.1 | i | i
CCOC(=O)C1CCCN(C(=O)C(C)(C)Oc2ccc(Cl)cc2)C1 (stereo unspecified) | i | -5.04* | i | -14.1 | i | i
